Experimental data as given in ChEMBL document CHEMBL3994624, “Antimalarial Pyrido[1,2-a]benzimidazoles: Lead Optimization, Parasite Life Cycle Stage Profile, Mechanistic Evaluation, Killing Kinetics, and in Vivo Oral Efficacy in a Mouse Model” (J Med Chem, 2017).
≈ marks a conversion by molar mass, not a printed value. Calls of active or inactive are those of the source. No cut-off for these calls is given here.

What was measured:
Plasmodium berghei [1] = experiment: Antimalarial activity against GFP-fused Plasmodium berghei ANKA infected in mouse assessed as mouse mean survival days at 50 mg/kg, po administered once daily for 4 days; type: functional
Summary of the method: (§1)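 P. berghei-infected mice (n=3 per dose) dosed orally once daily on 4 consecutive days at 4, 24, 48 and 72 h after infection; compound in 90/10 Tween80/ethanol (v/v) diluted 10-fold with water. Read-outs were % parasitemia reduction, mean survival time in days and cure; mice with <40% parasitemia reduction euthanized on day 4.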

Plasmodium berghei [2] = experiment: Antimalarial activity against GFP-fused Plasmodium berghei ANKA infected in mouse assessed as mouse mean survival days at 30 mg/kg, po administered once daily for 4 days; type: functional; summary of the method: as §1
Huh-7 = experiment: Cytotoxicity against human HuH7 cells at 1 to 10 uM after 48 hrs by Alamarblue assay; type: cell-based; conditions: huh-7, 48 h
Plasmodium berghei [3] = experiment: Antimalarial activity against GFP-fused Plasmodium berghei ANKA infected in mouse assessed as mouse mean survival days at 10 mg/kg, po administered once daily for 4 days; type: functional; summary of the method: as §1
Plasmodium berghei [4] = experiment: Antimalarial activity against GFP-fused Plasmodium berghei ANKA infected in mouse assessed as mouse mean survival days at 3 mg/kg, po administered once daily for 4 days; type: functional; summary of the method: as §1
Plasmodium falciparum [5] = experiment: Anti-plasmodial activity against chloroquine-sensitive Plasmodium falciparum NF54 late 4/5 stage gametocytes after 48 hrs by luciferin-luciferase reaction based bioluminescence assay; type: functional; conditions: NF54, 48 h
Plasmodium falciparum [6] = experiment: Anti-plasmodial activity against chloroquine-sensitive Plasmodium falciparum NF54 by [3H]-hypoxanthine incorporation assay; type: functional
Summary of the method: (§2)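 P. falciparum asexual blood-stage growth inhibition by [3H]hypoxanthine incorporation; chloroquine and artesunate run as reference drugs in every experiment; IC50 given as mean of ≥2 independent experiments.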

Mus musculus [7] = experiment: AUC (0 to infinity) in C57/Bl6 mouse at 10 mg/kg, po administered via gavage by LC-MS method; type: ADME, organism-based; design: dose 10 mg/kg, route oral, time infinity; conditions: in vivo
Summary of the method: (§3)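 Mice (n=3) given a single oral dose of 10 mg/kg as a suspension in […] HPMC; plasma sampled over 24 h. Parameters were estimated by nonlinear mixed-effects modelling with a two-compartment disposition model, first-order absorption and elimination.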

Plasmodium berghei [8] = experiment: Antimalarial activity against GFP-fused Plasmodium berghei ANKA infected in mouse assessed as reduction in parasitemia at 50 mg/kg, po administered once daily for 4 days by flow cytometry relative to control; type: functional; design: scale not given: the % may be the effect or the level left
Summary of the method: (§4)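 P. berghei-infected mice, 3 per group. Compound formulated in 90/10 Tween80/ethanol (v/v), diluted 10-fold with water, given orally once daily at 4, 24, 48 and 72 h post-infection. Outcomes: % parasitemia reduction versus untreated control, mean survival days, and cured/infected. Mice with <40% reduction euthanized on day 4.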

[9] = Kinetic solubility of the compound in FaSSIF at pH 6.5 after 2 hrs by shake flask method; type: physicochemical; conditions: read-out: Kinetic_solubility
Plasmodium berghei [10] = experiment: Antimalarial activity against GFP-fused Plasmodium berghei ANKA infected in mouse assessed as reduction in parasitemia at 30 mg/kg, po administered once daily for 4 days by flow cytometry relative to control; type: functional; design: scale not given: the % may be the effect or the level left; summary of the method: as §4
[11] = Volume of distribution in C57/Bl6 mouse at 2.5 mg/kg, iv by LC-MS method; type: ADME, organism-based; conditions: in vivo
Summary of the method: (§5)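 Mice (n=3) given a single intravenous dose of 2.5 mg/kg in dimethylacetamide:polyethylene glycol:propylene glycol/ethanol (4:1) at 1:3:6; 24 h sampling. Parameters were fitted by nonlinear mixed-effects two-compartment model with first-order elimination.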

[12] = Clearance in C57/Bl6 mouse at 2.5 mg/kg, iv by LC-MS method; type: ADME, organism-based; conditions: in vivo; summary of the method: as §5
[13] = Cmax in C57/Bl6 mouse at 10 mg/kg, po administered via gavage by LC-MS method; type: ADME, organism-based; design: dose 10 mg/kg, route oral; conditions: in vivo; summary of the method: as §3
[14] = Half life in C57/Bl6 mouse at 10 mg/kg, po administered via gavage by LC-MS method; type: ADME, organism-based; conditions: in vivo; summary of the method: as §3
[15] = Metabolic stability in Balb/c mouse liver microsomes assessed as compound remaining at 1 uM in presence of NADPH after 30 mins by LC-MS/MS analysis; type: ADME, microsome; conditions: read-out: Stability
Summary of the method: (§6)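 Mouse and human liver microsomes; % compound remaining after 30 min.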

Plasmodium falciparum [16] = experiment: Anti-plasmodial activity against multidrug resistant Plasmodium falciparum K1 by [3H]-hypoxanthine incorporation assay; type: functional; summary of the method: as §2
Plasmodium berghei [17] = experiment: Antimalarial activity against GFP-fused Plasmodium berghei ANKA infected in mouse assessed as reduction in parasitemia at 10 mg/kg, po administered once daily for 4 days by flow cytometry relative to control; type: functional; design: scale not given: the % may be the effect or the level left; summary of the method: as §4
CHO = experiment: Cytotoxicity against CHO cells after by MTT assay; type: cell-based; conditions: Cricetulus griseus
Plasmodium falciparum [18] = experiment: Ratio of IC50 for chloroquine-sensitive Plasmodium falciparum NF54 early 2/3 stage gametocytes to IC50 for chloroquine-sensitive Plasmodium falciparum NF54 late 4/5 stage gametocytes; type: functional
Summary of the method: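 Early (stage II/III) and late (stage IV/V) gametocytes tested in parallel luciferase reporter assays; stage preference = EG IC50/LG IC50.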

[19] = Metabolic stability in human liver microsomes assessed as compound remaining at 1 uM in presence of NADPH after 30 mins by LC-MS/MS analysis; type: ADME, microsome; conditions: read-out: Stability; summary of the method: as §6
[20] = Selectivity index, ratio of IC50 for CHO cells to IC50 for chloroquine-sensitive Plasmodium falciparum NF54; type: toxicity; conditions: hamster, read-out: Ratio IC50
Summary of the method: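 Selectivity index = IC50 CHO / IC50 PfNF54.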

Mus musculus [21] = experiment: AUC (0 to infinity) in C57/Bl6 mouse at 2.5 mg/kg, iv by LC-MS method; type: ADME, organism-based; design: dose 2.5 mg/kg, time infinity, route intravenous; conditions: in vivo; summary of the method: as §5
Plasmodium berghei [22] = experiment: Antimalarial activity against GFP-fused Plasmodium berghei ANKA infected in mouse assessed as protection against parasitemia at 3 mg/kg, po administered once daily for 4 days measured 30 days post infection by light microscopy; type: functional, organism-based; summary of the method: as §4
Plasmodium berghei [23] = experiment: Antimalarial activity against GFP-fused Plasmodium berghei ANKA infected in mouse assessed as protection against parasitemia at 10 mg/kg, po administered once daily for 4 days measured 30 days post infection by light microscopy; type: functional, organism-based; summary of the method: as §4
Plasmodium berghei [24] = experiment: Antimalarial activity against GFP-fused Plasmodium berghei ANKA infected in mouse assessed as protection against parasitemia at 50 mg/kg, po administered once daily for 4 days measured 30 days post infection by light microscopy; type: functional, organism-based; summary of the method: as §4
[25] = Tmax in C57/Bl6 mouse at 10 mg/kg, po administered via gavage by LC-MS method; type: ADME, organism-based; conditions: in vivo; summary of the method: as §3
[26] = Oral bioavailability in C57/Bl6 mouse at 10 mg/kg administered via gavage by LC-MS method; type: ADME, organism-based; conditions: in vivo; summary of the method: as §3
[27] = Half life in C57/Bl6 mouse at 2.5 mg/kg, iv by LC-MS method; type: ADME, organism-based; conditions: in vivo; summary of the method: as §5
Plasmodium berghei [28] = experiment: Antimalarial activity against GFP-fused Plasmodium berghei ANKA infected in mouse assessed as reduction in parasitemia at 3 mg/kg, po administered once daily for 4 days by flow cytometry relative to control; type: functional; design: scale not given: the % may be the effect or the level left; summary of the method: as §4
Plasmodium berghei [29] = experiment: Antimalarial activity against GFP-fused Plasmodium berghei ANKA infected in mouse assessed as protection against parasitemia at 12.5 mg/kg, po administered once daily for 4 days measured 30 days post infection by light microscopy; type: functional, organism-based
Plasmodium berghei [30] = experiment: Antimalarial activity against GFP-fused Plasmodium berghei ANKA infected in mouse assessed as protection against parasitemia at 6 mg/kg, po administered once daily for 4 days measured 30 days post infection by light microscopy; type: functional, organism-based
Plasmodium berghei [31] = experiment: Antimalarial activity against GFP-fused Plasmodium berghei ANKA infected in mouse assessed as protection against parasitemia at 25 mg/kg, po administered once daily for 4 days measured 30 days post infection by light microscopy; type: functional, organism-based
Ferriprotoporphyrin IX [32] = experiment: Inhibition of beta hematin formation in ring stage of chloroquine-sensitive Plasmodium falciparum NF54 assessed as increase in free heme level after 36 hrs by UV-vis spectra analysis
Summary of the method: (§7)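 Synchronized ring-stage parasites treated with increasing drug concentrations, then cellular fractionation. Free haem and haemozoin quantified as iron (fg/cell) and compared with untreated control; significance by p-values; parasite survival overlaid.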

Ferriprotoporphyrin IX [33] = experiment: Inhibition of beta hematin formation in ring stage of chloroquine-sensitive Plasmodium falciparum NF54 assessed as decrease in haemozoin level after 36 hrs by UV-vis spectra analysis; summary of the method: as §7

CCNCCNc1cc(-c2ccc(C(F)(F)F)cc2)c(C#N)c2nc3cc(Cl)cc(Cl)c3n12
MSD (Plasmodium berghei [1]): 30 days
MSD (Plasmodium berghei [2]): 30 days
Activity (Huh-7): Non-Toxic
MSD (Plasmodium berghei [3]): 18 days
MSD (Plasmodium berghei [4]): 16 days
IC50 (Plasmodium falciparum [5]): 1.44 µM
IC50 (Plasmodium falciparum [6]): 0.03 µM
AUC (Mus musculus [7]): 11.4 µM·h
Activity (Plasmodium berghei [8]): 98%
solubility kinetic at 2 h [9]: 20 µM (≈ 9.85 µg/mL)
Activity (Plasmodium berghei [10]): 99.4%
Vd [11]: 19 L/kg
clearance [12]: 11 mL/min/kg
Cmax [13]: 220 nM
half-life [14]: 21 h
remaining at 0.5 h, 1 µM [15]: 87%
IC50 (Plasmodium falciparum [16]): 0.04 µM
Activity (Plasmodium berghei [17]): 99.4%
IC50 (CHO): 11.2 µM
Ratio IC50 (Plasmodium falciparum [18]): 1.2
remaining at 0.5 h, 1 µM [19]: 87%
selectivity ratio [20]: 431
AUC (Mus musculus [21]): 9.52 µM·h
Activity (Plasmodium berghei [22]): inactive
Activity (Plasmodium berghei [23]): inactive
Activity (Plasmodium berghei [24]): Active
Tmax [25]: > 10 h
bioavailability [26]: 30%
half-life [27]: 21 h
Activity (Plasmodium berghei [28]): 99.4%

CCNCCNc1cc(-c2ccc(C(F)(F)F)cc2)c(C#N)c2nc3ccccc3n12
Activity (Plasmodium berghei [29]): inactive
Activity (Plasmodium berghei [30]): inactive
Activity (Plasmodium berghei [31]): inactive
inhibition (Ferriprotoporphyrin IX [32]): Dose-dependent effect
inhibition (Ferriprotoporphyrin IX [33]): Dose-dependent effect
Activity (Plasmodium berghei [22]): inactive
Activity (Plasmodium berghei [24]): inactive
